This is an account of results in ChEMBL document CHEMBL3580658, “Bisthiodiketopiperazines and Acorane Sesquiterpenes Produced by the Marine-Derived Fungus Penicillium adametzioides AS-53 on Different Culture Media” (J Nat Prod, 2015).

Assay [1] can be described thus: Cytotoxicity against human HuH7 cells by tetrazolium salt based quantitative colorimetric assay. Type of assay: functional, cell-based. The settings on record: Huh-7.
The next assay has as its system HepG2. Nature of the assay: Cytotoxicity against human HepG2 cells by tetrazolium salt based quantitative colorimetric assay. Type of assay: functional, cell-based.
The test system of the next assay is NCI-H446. The assay can be described thus: Cytotoxicity against human NCI-H446 cells by tetrazolium salt based quantitative colorimetric assay. Type of assay: functional, cell-based.
A further assay relates to Artemia salina. Nature of the assay: Cytotoxicity in brine shrimp. Type of assay: functional. The settings on record: read-out: LD50 (the source's name).
The test system of another assay is Vibrio parahaemolyticus. Nature of the assay: Antimicrobial activity against Vibrio parahaemolyticus QDIO-8 by XTT assay. The assay is classed as functional. The essentials:
(§1)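 Bacterial panel of two human-pathogenic and seven aquacultural strains, run by a previously described method. Chloramphenicol served as the positive control against bacteria.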

Assay [2] can be described thus: Cytotoxicity against human SGC7901 cells by tetrazolium salt based quantitative colorimetric assay. The settings on record: SGC-7901. Type of assay: functional, cell-based.
A further assay relates to SW1990. Nature of the assay: Cytotoxicity against human SW1990 cells by tetrazolium salt based quantitative colorimetric assay. The assay is classed as functional, cell-based.
Another assay deals with U-251. Nature of the assay: Cytotoxicity against human U251 cells by tetrazolium salt based quantitative colorimetric assay. Type of assay: functional, cell-based.
The test system of a further assay is Vibrio harveyi. Nature of the assay: Antimicrobial activity against Vibrio harveyi QDIO-7 by XTT assay. The assay is classed as functional. A digest of the protocol: as §1
(In general: Formazan colour is commonly taken as a measure of viable cells.)

The next assay deals with A549. The assay can be described thus: Cytotoxicity against human A549 cells by tetrazolium salt based quantitative colorimetric assay. Type of assay: functional, cell-based.
Assay [3] can be described thus: Cytotoxicity against mouse LM3 cells by tetrazolium salt based quantitative colorimetric assay. Type of assay: functional, cell-based.
The next assay has as its system Gaeumannomyces graminis. The assay can be described thus: Antimicrobial activity against Gaeumannomyces graminis QDAU-3 by XTT assay. Type of assay: functional. A digest of the protocol: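 Plant-pathogenic fungus strain QDAU-3 was obtained from Qingdao Agricultural University and tested by a previously described method. Amphotericin B was the positive control against fungi.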

A further assay has as its system HeLa. Nature of the assay: Cytotoxicity against human HeLa cells by tetrazolium salt based quantitative colorimetric assay. The assay is classed as functional, cell-based.
The next assay deals with Staphylococcus aureus. The assay can be described thus: Antimicrobial activity against Staphylococcus aureus EMBLC-2 by XTT assay. Type of assay: functional. A digest of the protocol:
as §1

Another assay concerns DU-145. Nature of the assay: Cytotoxicity against human DU145 cells by tetrazolium salt based quantitative colorimetric assay. The assay is classed as functional, cell-based.
The test system of another assay is SW480. Nature of the assay: Cytotoxicity against human SW480 cells by tetrazolium salt based quantitative colorimetric assay. Type of assay: functional, cell-based.
The next assay deals with Aeromonas hydrophila. The assay can be described thus: Antimicrobial activity against Aeromonas hydrophila QDIO-1 by XTT assay. Type of assay: functional. A digest of the protocol: as §1
Assay [4] in a line: Cytotoxicity against human L02 cells by tetrazolium salt based quantitative colorimetric assay. The assay is classed as functional, cell-based.
The subject of the next assay is MCF7. Nature of the assay: Cytotoxicity against human MCF7 cells by tetrazolium salt based quantitative colorimetric assay. Type of assay: functional, cell-based.

In brackets after ≈: the same amount, converted by molar mass.

On to `COc1ccc([C@@H]2SS[C@@]34C[C@]5(O)[C@H](Cl)C=C[C@@H](O)[C@@H]5ON3C(=O)[C@@H]2N(C)C4=O)c(O)c1OC`, for which the half-maximal inhibitory concentration (IC50) (in [1]; with HepG2; in the assay with NCI-H446; in assay [2]; in the assay on SW1990; in the assay with U-251) was above 10 µM in each case. Further, the half-maximal inhibitory concentration (IC50) (with A549; in [3]; in the assay on HeLa; in the assay on DU-145; in the assay with SW480; in [4]) was above 10 µM in each case. Moreover, in the assay with MCF7, the IC50 is above 10 µM. Besides, the LC50 with Artemia salina was 4.8 µM. Besides, the MIC in the assay on Vibrio parahaemolyticus stood at 8 µg/mL (≈ 15.1 µM); in the assay with Vibrio harveyi it was 32 µg/mL (≈ 60.3 µM); with Gaeumannomyces graminis, 16 µg/mL (≈ 30.1 µM); against Staphylococcus aureus, 8 µg/mL (≈ 15.1 µM); in the assay with Aeromonas hydrophila it was 8 µg/mL (≈ 15.1 µM).
Take `COc1ccc([C@@H]2SS[C@@]34C[C@]5(O)[C@H](O)C=C[C@@H](O)[C@@H]5ON3C(=O)[C@@H]2N(C)C4=O)c(O)c1OC`: the IC50 (in [1]; with HepG2; in the assay on NCI-H446; in [2]; in the assay with SW1990; in the assay on U-251) was above 10 µM throughout. For the same compound, the half-inhibitory concentration (IC50) (in the assay with A549; in assay [3]; in the assay on HeLa; with DU-145; with SW480; in assay [4]) was above 10 µM in each case. The 50% inhibitory concentration (IC50) with MCF7 was above 10 µM. The minimum inhibitory concentration (MIC) against Staphylococcus aureus was found to be 64 µg/mL (≈ 125 µM).
For `C=C(C)[C@H]1[C@H](OC(C)=O)C[C@H](C)[C@@]12CC=C(C)[C@@H](O)C2`, the IC50 (in assay [1]; in the assay on HepG2; in the assay on NCI-H446; in assay [2]; in the assay with SW1990; in the assay on U-251) was above 10 µM in each case. In addition, the IC50 (in the assay with A549; in [3]; in the assay with HeLa; with DU-145; in the assay with SW480; in assay [4]) was above 10 µM throughout. Besides, the half-maximal inhibitory concentration (IC50) in the assay with MCF7 was above 10 µM.
Turning to `C=C(C)[C@H]1[C@H](OC(C)=O)C[C@H](C)[C@@]12CC=C(CO)[C@@H](O)C2`, the 50% inhibitory concentration (IC50) is above 10 µM in assay [1]; above 10 µM in the assay with HepG2; 5 µM in the assay on NCI-H446; above 10 µM in assay [2]; above 10 µM in the assay with SW1990; above 10 µM with U-251. Further, the IC50 (in the assay with A549; in assay [3]; in the assay on HeLa; in the assay with DU-145; in the assay with SW480; in assay [4]) was above 10 µM throughout. In addition, the concentration for half-maximal inhibition (IC50) in the assay with MCF7 is above 10 µM.
Take `COc1cc2c(c(OC)c1OC)-c1ccc(OC)c(=O)cc1[C@@H](NC(C)=O)CC2` [COLCHICINE]: the LC50 in the assay with Artemia salina was found to be 8.1 µM.

By IC50 is commonly meant the point on the concentration scale where inhibition reaches its midpoint. What is called MIC is the lowest concentration found to suppress growth.
